The species entered for test [1] is Bos taurus. In words: Induction of bovine brain tubulin polymerization at 40 uM by turbidimetry in presence of 4-morpholine-ethanesulfonate. The essentials: (§1)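 Low ionic strength turbidimetry at 350 or 420 nm: 10 μM purified bovine brain tubulin in 0.1 M 4-morpholine-ethanesulfonate (pH 6.9), 0.5 mM MgCl2, 100 μM GTP, 4% DMSO. Baseline at 0°, then temperature stepped to 15° and 37°.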

Test [2] in a line: Inhibition of bovine brain tubulin depolymerization after 20 mins by turbidimetry. Also on record: species or system Bos taurus. The essentials: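 Purified bovine brain tubulin 10 μM (1.0 mg/ml) in 1.0 M monosodium glutamate (pH 6.6), 50 μM GTP, 4% DMSO, with varying analogue concentrations. Temperature jump 0 to 37°, held about 20 min, then reverse jump to 0°. Maximum depolymerization rate read as fall in A350 or A420. IC50 interpolated; at least three independent determinations.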

The species entered for test [3] is Bos taurus. The test can be described thus: Induction of bovine brain tubulin polymerization at 10 uM at 0 degC by turbidimetry at lower temperature in presence of glutamate. The conditions noted are these: in the assay text read “at 15 degC” for “at 0 degC”. The method in brief: (§2)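 Turbidimetry at 350 or 420 nm of 10 μM purified bovine brain tubulin in 1.0 M monosodium glutamate (pH 6.6), 50 μM GTP, 4% DMSO. Baseline at 0°, then stepped temperatures: 15°, 37°, then down to 10° and 0° to follow depolymerization.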

Test [4] is filed under the species Bos taurus. The test can be described thus: Induction of bovine brain tubulin polymerization at 10 uM by turbidimetry at 15 degC in presence of 4-morpholine-ethanesulfonate. The method in brief: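 Purified bovine brain tubulin at 10 μM (1.0 mg/ml) in 0.1 M 4-morpholine-ethanesulfonate (pH 6.9) with 0.5 mM MgCl2, 100 μM GTP, 4% (v/v) DMSO, and agent at 10 μM. Baseline was read at 0°, the controller was then set to 15°, and later temperature steps followed. Polymerization was followed by turbidity at 350 or 420 nm.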

The species named for test [5] is Bos taurus. In words: Induction of bovine brain tubulin depolymerization at 10 uM by turbidimetry in presence of glutamate. The method in brief:
as §2

For test [6], the species on record is Bos taurus. The test can be described thus: Induction of bovine brain tubulin polymerization at 10 uM by turbidimetry at 37 degC in presence of 4-morpholine-ethanesulfonate. The essentials:
as §1

Molecules are shown by their SMILES. Active and inactive are the calls of the source. The rule behind the calls is not given here.

For the compound `CC(=O)O[C@H]1C(=O)[C@]2(C)[C@@H](OC(=O)c3ccccc3)C[C@H]3OC[C@@]3(OC(C)=O)[C@H]2[C@H](OC(=O)c2ccccc2)[C@]2(O)C[C@H](OC(=O)[C@H](O)[C@@H](NC(=O)c3ccccc3)c3ccccc3)C(C)=C1C2(C)C` [PACLITAXEL C7 BENZOIC ACID ESTER], the result in test [1] was inactive. This compound also had a 50% inhibitory concentration (IC50) in test [2] of 650 nM.
`CC(=O)O[C@H]1C(=O)[C@@]2(C)[C@H]([C@H](OC(=O)c3ccccc3)[C@]3(O)C[C@H](OC(=O)[C@H](O)[C@@H](NC(=O)c4ccccc4)c4ccccc4)C(C)=C1C3(C)C)[C@]1(OC(C)=O)CO[C@@H]1C[C@@H]2O` [PACLITAXEL]: the outcome in test [3] and in test [6] was Active. Also, the half-maximal inhibitory concentration (IC50) in test [2] was found to be 420 nM. Further, in test [4], the result was inactive. The Activity in test [5] is under 50%.
